{"data": "Experimental data from different studies", "effect on": "cell growth or viability", "note": "Each line is one published result; the experiments were not run side by side."}
{"SMILES": "COc1cc(C(=O)c2nc(-c3cccc4[nH]nnc34)c[nH]2)cc(OC)c1OC", "cell line": "M14", "assay": "MTS", "conditions": "72 h", "IC50": "0.0532 µM"}
{"SMILES": "COc1ccc(-c2ccc3c(N4CCOC[C@@H]4C)nc(N4CCOC[C@@H]4C)nc3n2)cc1COC(=O)CCOCCOCCOCCONC(=O)c1ccc(F)c(F)c1Nc1ccc(I)cc1F", "cell line": "D54", "assay": "WST-1", "conditions": "72 h", "IC50": "0.327 µM"}
{"SMILES": "C/C(=N/NC(=O)c1cn(-c2ccccc2)nc1-c1ccc(F)cc1)c1c(O)cc(C)oc1=O", "cell line": "Vero", "assay": "MTT", "conditions": "48 h", "IC50": "191 µM"}
{"SMILES": "Fc1ccc(NC(=S)N/N=C/c2cccc3cc4ccccc4nc23)cc1", "cell line": "SK-BR-3", "assay": "MTT", "conditions": "48 h", "IC50": "> 50 µM"}
{"SMILES": "COc1cc(C(=O)c2nc(-c3cccc4[nH]cnc34)c[nH]2)cc(OC)c1OC", "cell line": "M14", "assay": "MTS", "conditions": "72 h", "IC50": "0.0159 µM"}
{"SMILES": "FC(F)(F)c1ccc(-c2cc(COc3cc(C(F)(F)F)nc4ccccc34)on2)cc1", "cell line": "HL-60", "assay": "MTS", "conditions": "72 h", "IC50": "> 100 µM"}
{"SMILES": "C[C@H]1[C@H](C)CC[C@]2(C)CC[C@]3(C)C(=CC(=O)[C@@H]4[C@@]5(C)CC[C@@H](O)[C@](C)(C(=O)NCc6cn(-c7ccccc7C(F)(F)F)nn6)[C@@H]5CC[C@]43C)[C@H]12", "cell line": "HDF", "assay": "MTT", "conditions": "24 h", "IC50": "103 µM"}
{"SMILES": "O=c1cc(OCc2cc(-c3ccc(Cl)cc3Cl)no2)c2ccccc2o1", "cell line": "HL-60", "assay": "MTS", "conditions": "72 h", "IC50": "> 100 µM"}
{"SMILES": "COc1ccc(Nc2ncnc3c2ncn3Cc2ccc(C(=O)Nc3ccccc3N)cc2)cc1", "cell line": "U-266", "assay": "MTT", "conditions": "72 h", "IC50": "4.21 µM"}
{"SMILES": "CC(=O)O[C@@]12CO[C@@H]1C[C@H](O)[C@@]1(C)C(=O)[C@H](O)C3=C(C)[C@@H](OC(=O)[C@H](O)[C@@H](NC(=O)OC(C)(C)C)c4ccccc4)C[C@@](O)([C@@H](OC(=O)c4ccccc4)[C@H]21)C3(C)C", "cell line": "SK-BR-3", "assay": "MTT", "conditions": "24 h", "IC50": "> 50 mg/L"}
{"SMILES": "COc1cc(C(=O)c2nc(-c3cccc4[nH]ccc34)c[nH]2)cc2c1OCO2", "cell line": "M14", "assay": "MTS", "conditions": "72 h", "IC50": "0.0036 µM"}
{"SMILES": "CO[C@H]1[C@H](O[C@H]([C@H]2O[C@@H](n3ccc(=O)[nH]c3=O)[C@H](O)[C@@H]2O)[C@H](NCCCNC(=O)[C@@H](NC(=O)[C@@H](NC(=O)N[C@H](C(=O)O)C(C)C)[C@@H]2CCN=C(N)N2)[C@@H](O)C(C)C)C(=O)O)O[C@H](CN)[C@H]1O", "cell line": "SK-BR-3", "assay": "WST-1", "IC50": "> 35 µM"}
{"SMILES": "Clc1ccc(-c2cc(CNc3cccc4cccnc34)on2)c(Cl)c1", "cell line": "HL-60", "assay": "MTS", "conditions": "72 h", "IC50": "67.1 µM"}
{"SMILES": "O=C(NO)c1ccc(Cn2cnc3c(Nc4ccc(Br)cc4F)ncnc32)cc1", "cell line": "U-266", "assay": "MTT", "conditions": "72 h", "IC50": "0.75 µM"}
{"SMILES": "FC(F)(F)c1cc(OCc2cc(-c3ccccn3)no2)c2ccccc2n1", "cell line": "HL-60", "assay": "MTS", "conditions": "72 h", "IC50": "> 100 µM"}
{"SMILES": "CC(C)C[C@H](NC(=O)[C@H](Cc1ccccc1)NC(=O)c1cnccn1)B(O)O", "cell line": "MP41", "assay": "ATP luminescence", "conditions": "72 h", "IC50": "0.00434 µM"}
{"SMILES": "COc1cc(C(=O)c2nc(-c3cccc4c3CC(=O)N4)c[nH]2)cc(OC)c1OC", "cell line": "M14", "assay": "MTS", "conditions": "72 h", "IC50": "0.0095 µM"}
{"SMILES": "COc1cc([C@@H]2c3cc4c(cc3[C@H](O)[C@H]3COC(=O)[C@H]23)OCO4)cc(OC)c1OC", "cell line": "MP41", "assay": "ATP luminescence", "conditions": "72 h", "IC50": "0.00649 µM"}
{"SMILES": "CC(=O)O[C@H]1C(=O)[C@@]2(C)[C@H]([C@H](OC(=O)c3ccccc3)[C@]3(O)C[C@H](OC(=O)[C@H](O)[C@@H](NC(=O)c4ccccc4)c4ccccc4)C(C)=C1C3(C)C)[C@]1(OC(C)=O)CO[C@@H]1C[C@@H]2O", "cell line": "M14", "assay": "MTS", "conditions": "72 h", "IC50": "0.0002 µM"}
{"SMILES": "CNC(=S)N/N=C/c1cccc2cc3ccccc3nc12", "cell line": "SK-BR-3", "assay": "MTT", "conditions": "48 h", "IC50": "41.8 µM"}
{"SMILES": "C[C@H]1[C@H](C)CC[C@]2(C)CC[C@]3(C)C(=CC(=O)[C@@H]4[C@@]5(C)CC[C@@H](O)[C@](C)(C(=O)NCc6cn(-c7cccc(C(F)(F)F)c7)nn6)[C@@H]5CC[C@]43C)[C@H]12", "cell line": "HDF", "assay": "MTT", "conditions": "24 h", "IC50": "116 µM"}
{"SMILES": "Nc1ccn([C@@H]2O[C@H](CO)[C@@H](O)C2(F)F)c(=O)n1", "cell line": "MP41", "assay": "ATP luminescence", "conditions": "72 h", "IC50": "0.0769 µM"}
{"SMILES": "NC1=NN(c2ccc([N+](=O)[O-])cc2[N+](=O)[O-])C(=O)C1N=Nc1ccccc1C(=O)O (stereo not drawn)", "cell line": "Vero", "assay": "MTT", "conditions": "72 h", "IC50": "54.4 µM"}
{"SMILES": "COc1cccc2c1C(=O)c1c(O)c3c(c(O)c1C2=O)C[C@@](O)(C(=O)CO)C[C@@H]3O[C@H]1C[C@H](N)[C@H](O)[C@H](C)O1", "cell line": "SK-BR-3", "assay": "MTT", "conditions": "24 h", "IC50": "54.4 mg/L"}
{"SMILES": "CC(C)CNC(=S)N/N=C/c1cccc2cc3ccccc3nc12", "cell line": "SK-BR-3", "assay": "MTT", "conditions": "48 h", "IC50": "> 50 µM"}
{"SMILES": "Nc1ccccc1NC(=O)c1ccc(Cn2cnc3c(Nc4ccc(Cl)cc4)ncnc32)cc1", "cell line": "HL-60", "assay": "MTT", "conditions": "72 h", "IC50": "1.11 µM"}
{"SMILES": "C/C(=N/NC(=O)c1cn(-c2ccccc2)nc1-c1ccc(Br)cc1)c1c(O)cc(C)oc1=O", "cell line": "Vero", "assay": "MTT", "conditions": "48 h", "IC50": "192 µM"}
{"SMILES": "COc1ccccc1-n1cc(CNC(=O)[C@@]2(C)[C@H](O)CC[C@@]3(C)[C@H]2CC[C@]2(C)[C@@H]3C(=O)C[C@@H]3[C@@H]4[C@@H](C)[C@H](C)CC[C@]4(C)CC[C@]32C)nn1", "cell line": "HDF", "assay": "MTT", "conditions": "24 h", "IC50": "105 µM"}
{"SMILES": "COc1cc(C(=O)c2nc(-c3ccsc3)c[nH]2)cc(OC)c1OC", "cell line": "M14", "assay": "MTS", "conditions": "72 h", "IC50": "0.0485 µM"}
{"SMILES": "COc1ccc(-n2cc(CNC(=O)[C@@]3(C)[C@H](O)CC[C@@]4(C)[C@H]3CC[C@]3(C)[C@@H]4C(=O)C=C4[C@@H]5[C@@H](C)[C@H](C)CC[C@]5(C)CC[C@]43C)nn2)cc1", "cell line": "HDF", "assay": "MTT", "conditions": "24 h", "IC50": "109 µM"}
{"SMILES": "Nc1ccccc1NC(=O)c1ccc(Cn2cnc3c(Nc4ccc(Br)cc4F)ncnc32)cc1", "cell line": "U-266", "assay": "MTT", "conditions": "72 h", "IC50": "0.46 µM"}
{"SMILES": "COc1cc(C(=O)c2nc(-c3ccnc4[nH]ccc34)c[nH]2)cc(OC)c1OC", "cell line": "M14", "assay": "MTS", "conditions": "72 h", "IC50": "0.0158 µM"}
{"SMILES": "O=c1cc(OCc2cc(-c3ccccn3)no2)c2ccccc2o1", "cell line": "HL-60", "assay": "MTS", "conditions": "72 h", "IC50": "> 100 µM"}
{"SMILES": "Cc1noc2c1-c1ccc(-c3cnn(C)c3)cc1C(c1ccc(Cl)cc1)=N[C@H]2CC(N)=O", "cell line": "MP41", "assay": "ATP luminescence", "conditions": "72 h", "IC50": "0.376 µM"}
{"SMILES": "COc1cccc2c1C(=O)c1c(O)c3c(c(O)c1C2=O)C[C@@](O)(C(=O)CO)C[C@@H]3O[C@H]1C[C@H](N)[C@H](O)[C@H](C)O1", "cell line": "CHO-K1", "assay": "ATP luminescence", "conditions": "72 h", "IC50": "0.34 µM"}
{"SMILES": "COc1ccc(N(C)c2nc(C)nc3ccccc23)cc1OCCCC(=O)NO", "cell line": "MP41", "assay": "ATP luminescence", "conditions": "72 h", "IC50": "0.0844 µM"}
{"SMILES": "O=C(NO)c1ccc(Cn2cnc3c(Nc4ccc(Cl)cc4)ncnc32)cc1", "cell line": "U-266", "assay": "MTT", "conditions": "72 h", "IC50": "0.63 µM"}
{"SMILES": "S=C(N/N=C/c1cccc2cc3ccccc3nc12)Nc1ccccc1", "cell line": "SK-BR-3", "assay": "MTT", "conditions": "48 h", "IC50": "> 50 µM"}
{"SMILES": "Cc1noc(C)c1-c1cc(C(O)(c2ccccn2)c2ccccn2)c2nc(C3CC3)[nH]c2c1", "cell line": "MP41", "assay": "ATP luminescence", "conditions": "72 h", "IC50": "0.104 µM"}
